Test results reported in ChEMBL document CHEMBL1156107, “Synthesis of new alkylaminooxysterols with potent cell differentiating activities: identification of leads for the treatment of cancer and neurodegenerative diseases” (J Med Chem, 2009).
Calls of active or inactive are those of the source. No cut-off for these calls is given here.

Key:
[1] = system: U-937; assay: Cytotoxicity against human U937 cells after 72 hrs by trypan blue exclusion assay; format: functional, cell-based
Summary of the method: (§1)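 Cells were exposed for 72 h to the test agent at increasing concentrations from 10 nM to 20 μM, at 37 °C in humidified 5% CO2. Cells were scraped and resuspended in 0.25% w/v trypan blue in PBS, and dead cells were counted under a light microscope in a Malassez chamber. IC50 is the concentration giving 50% cytotoxicity. Values are mean ± SE of three independent experiments, each run in duplicate.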

[2] = system: SK-MEL-28; assay: Cytotoxicity against human SK-MEL-28 cells after 72 hrs by trypan blue exclusion assay; format: functional, cell-based; summary of the method: as §1
[3] = system: TS/A; assay: Cytotoxicity against mouse TSA cells after 72 hrs by trypan blue exclusion assay; format: functional, cell-based; summary of the method: as §1
[4] = system: P19; assay: Cytotoxicity against mouse P19 cells after 72 hrs by trypan blue exclusion assay; format: functional, cell-based; summary of the method: as §1
[5] = system: P19; assay: Induction of dendrite out growth in IL-4/GMCSF-stimulated mouse P19 cells assessed as dendrite length at 100 nM after 48 hrs by light microscopy; format: functional
[6] = system: KG-1; assay: Cytotoxicity against human KG1 cells after 72 hrs by trypan blue exclusion assay; format: functional, cell-based; summary of the method: as §1
[7] = system: SW-620; assay: Cytotoxicity against human SW620 cells after 72 hrs by trypan blue exclusion assay; format: functional, cell-based; summary of the method: as §1
[8] = system: B16-F10; assay: Cytotoxicity against mouse B16F10 cells after 72 hrs by trypan blue exclusion assay; format: functional, cell-based; summary of the method: as §1
[9] = system: U-937; assay: Cytotoxicity against human U937 cells after 3 days by trypan blue exclusion assay; format: functional, cell-based
Summary of the method: (§2)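 U937 and P19 cells treated with compound. Cell death scored by trypan blue exclusion, with cells scraped, suspended in 0.25% w/v trypan blue in PBS and counted in a Malassez cell. IC50 is the concentration giving 50% cytotoxicity.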

[10] = system: P19; assay: Cytotoxicity against mouse P19 cells after 3 days by trypan blue exclusion assay; format: functional, cell-based; summary of the method: as §2
[11] = system: A549; assay: Cytotoxicity against human A549 cells after 72 hrs by trypan blue exclusion assay; format: functional, cell-based; summary of the method: as §1
[12] = system: NB-4; assay: Cytotoxicity against human NB4 cells after 72 hrs by trypan blue exclusion assay; format: functional, cell-based; summary of the method: as §1
[13] = system: U-937; assay: Induction of dendrite out growth in IL-4/GMCSF-stimulated human U937 cells assessed as dendrite length at 100 nM after 48 hrs by light microscopy; format: functional
Summary of the method: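 U937 cells at 1.1 × 10⁶ cells/mL were primed with 10 ng/mL PMA for 48 h in RPMI with 10% heat-inactivated serum. Adherent cells were then given 100 ng/mL IL-4 plus 100 ng/mL GM-CSF or 100 nM compound for 48 h. Dendrite length scored by light microscopy, from none to over 100 μm with a contact network.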

[14] = system: SK-N-SH; assay: Cytotoxicity against human SK-N-SH cells after 72 hrs by trypan blue exclusion assay; format: functional, cell-based; summary of the method: as §1
[15] = system: MCF7; assay: Cytotoxicity against human MCF7 cells after 72 hrs by trypan blue exclusion assay; format: functional, cell-based; summary of the method: as §1
[16] = system: N2a; assay: Cytotoxicity against mouse Neuro2a cells after 72 hrs by trypan blue exclusion assay; format: functional, cell-based; summary of the method: as §1
[17] = system: SH-SY5Y; assay: Cytotoxicity against human SH-SY5Y cells after 72 hrs by trypan blue exclusion assay; format: functional, cell-based; summary of the method: as §1
[18] = system: HCT-8; assay: Cytotoxicity against human HCT8 cells after 72 hrs by trypan blue exclusion assay; format: functional, cell-based; summary of the method: as §1
[19] = system: U-87MG ATCC; assay: Cytotoxicity against human U87 cells after 72 hrs by trypan blue exclusion assay; format: functional, cell-based; summary of the method: as §1
[20] = organism: Homo sapiens; assay: Plasma concentration healthy human; format: ADME, organism-based; conditions: in vivo
[21] = system: MCF7; assay: Induction of human MCF7 cell differentiation assessed as milk fat accumulation in intracytoplasmic vesicle at 5 uM after 48 hrs by Bligh and Dyer method; format: functional, cell-based
Summary of the method: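 MCF-7 cells (5 million) exposed to vehicle or compound for 48 h, washed three times in PBS. Lipids extracted by the Bligh and Dyer method and triglycerides quantified.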

[22] = system: MCF7; assay: Induction of human MCF7 cell differentiation assessed as lipid accumulation in intracytoplasmic vesicle at 5 uM after 48 hrs by oil red O staining-based light microscopy; format: functional
Summary of the method: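 MCF-7 cells on glass coverslips treated with drug, fixed in 3.7% paraformaldehyde for 1 h at room temperature, and stained with oil red O in 60% isopropanol with hematoxylin counterstain. Dye extracted with isopropanol and read at 510 nm, with control subtracted and the value normalized to SYBR green DNA stain.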

[23] = system: MCF7; assay: Induction of human MCF7 cell differentiation assessed as stimulation of milk fat globulin expression at 5 uM after 48 hrs by immunocytochemistry; format: functional, cell-based
[24] = system: P19; assay: Cytotoxicity against mouse P19 cells up to 20 uM after 3 days by trypan blue exclusion assay; format: functional, cell-based; summary of the method: as §2
[25] = system: U-937; assay: Cytotoxicity against human U937 cells up to 20 uM after 3 days by trypan blue exclusion assay; format: functional, cell-based; summary of the method: as §2
[26] = Homo sapiens, U-937, 72 h, read-out: IC50
[27] = Mus musculus, P19, 72 h, read-out: IC50

Structure (SMILES) | Activity [5] | IC50 [9, 26] [µM] | IC50 [10, 27] [µM] | Activity [13] | IC50 ([9]; u-937) | IC50 ([10]; p19) | also measured
CC(C)CCC[C@@H](C)[C@H]1CC[C@H]2[C@@H]3C[C@@H](n4cnc(CCN)c4)[C@@]4(O)C[C@@H](O)CC[C@]4(C)[C@H]3CC[C@]12C | <5 um | 7.7 | 8.9 | <5 um |  |  | Activity [1]: inactive; Activity [2]: inactive; Activity [3]: inactive; Activity [4]: inactive; Activity [6]: inactive; Activity [7]: inactive; Activity [8]: inactive; Activity [11]: inactive; Activity [12]: inactive; Activity [14]: inactive; Activity [15]: inactive; Activity [16]: inactive; Activity [17]: inactive; Activity [18]: inactive; Activity [19]: inactive
CCCC(=O)O[C@H]1CC[C@]2(C)[C@H]3CC[C@]4(C)[C@@H]([C@H](C)CCCC(C)C)CC[C@H]4[C@@H]3C[C@@H]3O[C@@]32C1 | inactive |  |  | inactive | Not Active | Not Active | 
C[C@]12CC[C@H]3[C@@H](C[C@@H]4O[C@@]45C[C@@H](O)CC[C@]35C)[C@@H]1CC[C@@H]2O | inactive |  |  | inactive | Not Active | Not Active | 
CC(C)CCC[C@@H](C)[C@H]1CC[C@H]2[C@@H]3C[C@@H](NCCCNCCCCNCCCN)[C@@]4(O)C[C@@H](O)CC[C@]4(C)[C@H]3CC[C@]12C | 10 um |  |  | <5 um | Not Active | Not Active | 
CC(=O)O[C@H]1CC[C@]2(C)[C@H]3CC[C@]4(C)[C@@H]([C@H](C)CCCC(C)C)CC[C@H]4[C@@H]3C[C@@H](NCCc3c[nH]cn3)[C@@]2(O)C1 | 50 um | 0.9 | 2.5 | 50 um |  |  | 
CC(C)CCC[C@@H](C)[C@H]1CC[C@H]2C3=C[C@@H](NCCCCNCCCN)[C@@]4(O)C[C@@H](O)CC[C@]4(C)[C@H]3CC[C@]12C | 50 um |  |  | <5 um | Not Active | Not Active | 
CC(C)CCC[C@@H](C)[C@H]1CC[C@H]2[C@@H]3C[C@@H]4O[C@@]45C[C@@H](O)CC[C@]5(C)[C@H]3CC[C@]12C | inactive |  |  | inactive | Not Active | Not Active | concentration [20]: 1 nM
CC(=O)O[C@H]1CC[C@]2(C)[C@H]3CC[C@]4(C)[C@@H]([C@H](C)CCCC(C)C)CC[C@H]4[C@@H]3C[C@@H]3O[C@@]32C1 | inactive |  |  | inactive | Not Active | Not Active | 
CC(C)CCC[C@@H](C)[C@H]1CC[C@H]2[C@@H]3CC=C4C[C@@H](O)CC[C@]4(C)[C@H]3CC[C@]12C [CHOLESTEROL] | inactive |  |  | inactive | Not Active | Not Active | 
CC(C)CCC[C@@H](C)[C@H]1CC[C@H]2[C@@H]3C[C@@H](NCCCCN)[C@@]4(O)C[C@@H](O)CC[C@]4(C)[C@H]3CC[C@]12C | 10 um | 2.1 | 2.6 | 5 um |  |  | 
CC/C(=C(\c1ccccc1)c1ccc(OCCN(C)C)cc1)c1ccccc1 |  |  |  |  |  |  | Activity [21]: Active; Activity [22]: Active; Activity [23]: Active
NCCCCNCCCN [SPERMIDINE] | inactive |  |  | inactive | Not Active | Not Active | 
NCCCCN [PUTRESCINE] | inactive |  |  | inactive | Not Active | Not Active | 
CC(C)CCC[C@@H](C)[C@H]1CC[C@H]2[C@@H]3C[C@H]4O[C@]45C[C@@H](O)CC[C@]5(C)[C@H]3CC[C@]12C | inactive |  |  | inactive | Not Active | Not Active | concentration [20]: 1 nM
NCCCNCCCCNCCCN [SPERMINE] | inactive |  |  | inactive | Not Active | Not Active | 
CCCC(=O)O[C@H]1CC[C@]2(C)[C@H]3CC[C@]4(C)[C@@H]([C@H](C)CCCC(C)C)CC[C@H]4[C@@H]3C[C@@H](NCCc3c[nH]cn3)[C@@]2(O)C1 | inactive | 8.2 | 9.4 | inactive |  |  | 
CC(C)CCC[C@@H](C)[C@H]1CC[C@H]2C3=C[C@@H]4O[C@@]45C[C@@H](O)CC[C@]5(C)[C@H]3CC[C@]12C | inactive |  |  | inactive | Not Active | Not Active | 
NCCc1c[nH]cn1 [HISTAMINE] | inactive |  |  | inactive | Not Active | Not Active | 
CC[C@H](CC[C@@H](C)[C@H]1CC[C@H]2[C@@H]3C[C@@H](NCCc4c[nH]cn4)[C@@]4(O)C[C@@H](O)CC[C@]4(C)[C@H]3CC[C@]12C)C(C)C | 50 um | 1.1 | 2.5 | 50 um |  |  | 
CC(C)CCC[C@@H](C)[C@H]1CC[C@H]2[C@@H]3C[C@@H](NCCCNCCCCN)[C@@]4(O)C[C@@H](O)CC[C@]4(C)[C@H]3CC[C@]12C | 50 um |  |  | <5 um | Not Active | Not Active | 
CC(C)CCC[C@@H](C)[C@H]1CC[C@H]2C3=C[C@@H](NCCCNCCCCNCCCN)[C@@]4(O)C[C@@H](O)CC[C@]4(C)[C@H]3CC[C@]12C | 10 um |  |  | <5 um | Not Active | Not Active | 
CC(C)CCC[C@@H](C)[C@H]1CC[C@H]2C3=C[C@@H](NCCCCN)[C@@]4(O)C[C@@H](O)CC[C@]4(C)[C@H]3CC[C@]12C | 50 um | 2.6 | 2.8 | 5 um |  |  | 
CC(C)CCC[C@@H](C)[C@H]1CC[C@H]2C3=C[C@@H](NCCc4c[nH]cn4)[C@@]4(O)C[C@@H](O)CC[C@]4(C)[C@H]3CC[C@]12C | 5 um | 7.6 | 5.3 | <5 um |  |  | 
CC[C@H](CC[C@@H](C)[C@H]1CC[C@H]2[C@@H]3C[C@@H]4O[C@@]45C[C@@H](O)CC[C@]5(C)[C@H]3CC[C@]12C)C(C)C | inactive |  |  | inactive | Not Active | Not Active | 
C[C@]12CC[C@H]3[C@@H](C[C@@H](NCCc4c[nH]cn4)[C@@]4(O)C[C@@H](O)CC[C@]34C)[C@@H]1CC[C@@H]2O | inactive | 9.8 | 7.3 | inactive |  |  | 
CC(C)CCC[C@@H](C)[C@H]1CC[C@H]2[C@@H]3C[C@@H](NCCCCNCCCN)[C@@]4(O)C[C@@H](O)CC[C@]4(C)[C@H]3CC[C@]12C | 50 um |  |  | <5 um | Not Active | Not Active | Activity [24]: inactive; Activity [25]: inactive
